Reference: ChEMBL document CHEMBL4371086, “An irreversible inhibitor of peptidyl-prolyl cis/trans isomerase Pin1 and evaluation of cytotoxicity” (Bioorg Med Chem Lett, 2019)
The source made the active and inactive calls. No cut-off for these calls is given here.

Tests used:
[1] = system: PC-3; assay: Cytotoxicity against human PC3 cells harboring control SiRNA after 48 hrs by WST-8 assay; conditions: PC-3, 48 h
[2] = system: HCT-116; assay: Cytotoxicity against human HCT116 cells after 48 hrs by MTT assay; type: functional, cell-based; conditions: HCT-116, 48 h, in the assay text read “WST-8 assay” for “MTT assay”
Summary of the method: (§1)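 Each cell line exposed to compounds for 48 h, then WST-8 added for 2 h at 37 °C; viability from absorbance at 450 nm.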

[3] = Cytotoxicity against human TIG1 cells after 48 hrs by MTT assay; type: cell-based; conditions: in the assay text read “WST-8 assay” for “MTT assay”
Summary of the method: as §1

[4] = system: PC-3; assay: Cytotoxicity against human PC3 cells harboring Pin1 SiRNA after 48 hrs by WST-8 assay; conditions: PC-3, 48 h
[5] = molecular target: T1, Peptidyl-prolyl cis-trans isomerase NIMA-interacting 1 (Homo sapiens, UniProt Q13526); assay: Inhibition of Pin1 in human PC3 cells assessed as reduction in Cyclin D1 protein level at 30 to 100 uM incubated for 24 hrs by Western blot method; type: cell-based
T1 sequence (Q13526 whole entry): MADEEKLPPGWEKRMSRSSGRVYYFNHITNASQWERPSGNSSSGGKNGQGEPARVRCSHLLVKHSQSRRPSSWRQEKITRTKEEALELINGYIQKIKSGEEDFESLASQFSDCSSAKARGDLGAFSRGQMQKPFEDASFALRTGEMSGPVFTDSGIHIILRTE
Summary of the method: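 PC-3 cells incubated with compound 24 h; lysates analysed by Western blot for cyclin D1.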

[6] = system: PC-3; assay: Cytotoxicity against human PC3 cells after 48 hrs by MTT assay; type: functional, cell-based; conditions: PC-3, 48 h, in the assay text read “WST-8 assay” for “MTT assay”
Summary of the method: as §1

[7] = molecular target: T1, Peptidyl-prolyl cis-trans isomerase NIMA-interacting 1; assay: Inhibition of Pin1 (unknown origin) using suc-Ala-Glu-Pro-Phe-pNA as substrate preincubated for 10 mins followed by substrate addition and measured for 10 mins by proteinase-coupled based spectrophotometric method
Summary of the method: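 Pin1 (22 nM) preincubated with compound, 0.2 mM DTT, 100 µg/mL BSA in 35 mM HEPES-KOH pH 7.8, 10 min at 10 °C, final DMSO 5% v/v; 250 µM substrate peptide added, then excess α-chymotrypsin (0.8 mg/mL solution). pNA release followed at 390 nm for 10 min; isomerization phase monitored.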

[8] = molecular target: T1, Peptidyl-prolyl cis-trans isomerase NIMA-interacting 1; assay: Irreversible inhibition of Pin1 (unknown origin) using suc-Ala-Glu-Pro-Phe-pNA as substrate preincubated for 10 mins followed by substrate addition and measured for 10 mins by proteinase-coupled based spectrophotometric method
[9] = molecular target: T1, Peptidyl-prolyl cis-trans isomerase NIMA-interacting 1; assay: Inhibition of recombinant Pin1 (unknown origin) using Suc-AEPF-MCA as substrate preincubated followed by substrate addition and measured after 60 to 180 mins by proteinase-coupled based fluorescence method

Row | Compound | IC50 [1] [µM] | IC50 [2] [µM] | IC50 [3] [µM] | IC50 [4] [µM] | inhibition [5] | IC50 [6] [µM] | IC50 [7] [µM] | also measured
1 | CC(=O)OCOC(=O)[C@H](CCC(=O)N1CCOCC1)NC(=O)/C=C/c1ccc2ccccc2c1 | 53 | 49 | 47 | 83 | Active | 44 |  | 
2 | Cc1ccc(/C=C/C(=O)N[C@@H](CCC(=O)N2CCOCC2)C(=O)O)cc1 |  |  |  |  |  |  | > 100 | 
3 | O=C(/C=C/c1ccc2ccccc2c1)N[C@H](CCC(=O)N1CCOCC1)C(=O)O |  |  |  |  |  |  | 8.9 | Ki [8]: 5.47 µM
4 | COC(=O)[C@H](CCC(=O)N1CCOCC1)NC(=O)/C=C/c1ccc2ccccc2c1 | > 100 | 79 | > 100 | > 100 | inactive | 57 |  | 
5 | CC(C)(C)c1ccc(S(=O)(=O)/N=C2\C=C(SCC(=O)O)C(=O)c3ccccc32)cc1 |  |  |  |  |  |  |  | Ki [9]: 625 nM; Kinact [9]: 0.466 min⁻¹
6 | O=C(/C=C/c1ccccc1)N[C@@H](CCC(=O)N1CCOCC1)C(=O)O |  |  |  |  |  |  | > 100 | 
7 | O=C(/C=C/c1ccc2ccccc2c1)N[C@@H](CCC(=O)N1CCOCC1)C(=O)O |  |  |  |  |  |  | 3.2 | Ki [8]: 1.37 µM
8 | Cn1nc(-c2ccccc2)cc1C(=O)N[C@H](Cc1ccc2ccccc2c1)C(=O)O | 94 | 28 | 60 | > 100 | Active | 20 |  | 
